Results taken from ChEMBL document CHEMBL4330094, “Potent Metabolic Sialylation Inhibitors Based on C-5-Modified Fluorinated Sialic Acids” (J Med Chem, 2019).
Activity calls are given as the source filed them. The rule behind the calls is not given here.

Columns and labels:
[1] = Inhibition of sialyltransferase in mouse B16F10 cells assessed as decrease in lectin binding after 3 days by biotinylated MAL2 lectin and streptavidin-PE based flow cytometry; assay type: cell-based
Outline: (§1)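 Each cell line was incubated 3 days with increasing compound concentrations or equivalent DMSO. Cells were stained with biotinylated MALII (5 µg/ml) in carbo-free blocking buffer with 1 mM CaCl/MgCl for 45-60 min at 4 °C, washed in PBS/1% BSA/0.02% azide, then stained with streptavidin-PE for 20 min at 4 °C. For flow cytometry, MFI was normalized to control as % lectin binding.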

B16-F10 [2] = experiment: Relative inhibitory potency, ratio of SiaFAc to compound EC50 for inhibition of sialyltransferase in mouse B16-F10 cells; assay type: cell-based
B16-F10 [3] = experiment: Effect on total cell surface glycosylation in mouse B16F10 cells assessed as inhibition of biotinylated PHA-L lectin binding at 102.4 uM after 3 days by flow cytometry; assay type: cell-based; settings: b16-f10, 72 h
Outline: (§2)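 B16-F10 cells were exposed 3 days to 102.4 µM compound or DMSO. Staining used biotinylated lectins (AAL 5, PNA 5, GSL-I 1, LCA 1, PHA-L 1, PSA 1, SJA 1, WGA 1 µg/ml) in carbo-free blocking buffer with 1 mM CaCl and 1 mM MgCl for 45-60 min at 4 °C, then streptavidin-PE for 20 min at 4 °C. Flow cytometry read-out was MFI, mean ± SEM from two independent experiments.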

[4] = Inhibition of sialyltransferase in human HeLa cells assessed as decrease in lectin binding after 3 days by biotinylated MAL2 lectin and streptavidin-PE based flow cytometry; assay type: cell-based; outline: as §1
B16-F10 [5] = experiment: Effect on total cell surface glycosylation in mouse B16F10 cells assessed as inhibition of biotinylated PNA lectin binding at 102.4 uM after 3 days by flow cytometry; assay type: cell-based; settings: b16-f10, 72 h; outline: as §2
B16-F10 [6] = experiment: Effect on total cell surface glycosylation in mouse B16F10 cells assessed as inhibition of biotinylated PSA-lectin binding at 102.4 uM after 3 days by flow cytometry; assay type: cell-based; settings: b16-f10, 72 h; outline: as §2
B16-F10 [7] = experiment: Inhibition of sialyltransferase in mouse B16-F10 cells assessed as recovery time for sialylation at 25.6 uM pretreated for 3 days followed by washing and re-seeding and measured after 6 days by biotinylated MAL2 lectin-based flow cytometry; assay type: cell-based
Outline: (§3)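 B16-F10 cells were pretreated 3 days with 25.6 or 51.2 µM compound or DMSO, washed, reseeded, and sampled daily for 6 days. They were stained with biotinylated MALII (5 µg/ml, 45-60 min, 4 °C) plus streptavidin-PE. Flow cytometry MFI was normalized to control as % lectin binding.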

B16-F10 [8] = experiment: Effect on total cell surface glycosylation in mouse B16F10 cells assessed as inhibition of biotinylated WGA-lectin binding at 102.4 uM after 3 days by flow cytometry; assay type: cell-based; settings: b16-f10, 72 h; outline: as §2
B16-F10 [9] = experiment: Effect on total cell surface glycosylation in mouse B16F10 cells assessed as inhibition of biotinylated GSL1-lectin binding at 102.4 uM after 3 days by flow cytometry; assay type: cell-based; settings: b16-f10, 72 h; outline: as §2
B16-F10 [10] = experiment: Effect on total cell surface glycosylation in mouse B16F10 cells assessed as inhibition of biotinylated SJA-lectin binding at 102.4 uM after 3 days by flow cytometry; assay type: cell-based; settings: b16-f10, 72 h; outline: as §2
[11] = Inhibition of sialyltransferase in HEK293 cells assessed as decrease in lectin binding after 3 days by biotinylated MAL2 lectin and streptavidin-PE based flow cytometry; assay type: cell-based, Homo sapiens; outline: as §1
B16-F10 [12] = experiment: Effect on total cell surface glycosylation in mouse B16F10 cells assessed as inhibition of biotinylated LCA-lectin binding at 102.4 uM after 3 days by flow cytometry; assay type: cell-based; settings: b16-f10, 72 h; outline: as §2
[13] = Inhibition of sialyltransferase in mouse EL4 cells assessed as decrease in lectin binding after 3 days by biotinylated MAL2 lectin and streptavidin-PE based flow cytometry; assay type: cell-based; outline: as §1
[14] = Inhibition of sialyltransferase in human THP1 cells assessed as decrease in lectin binding after 3 days by biotinylated MAL2 lectin and streptavidin-PE based flow cytometry; assay type: cell-based; outline: as §1
B16-F10 [15] = experiment: Cytotoxicity against mouse B16F10 cells assessed as reduction in metabolic activity at <51.2 uM after 3 days by MTT assay; assay type: ADME, cell-based; settings: b16-f10, 72 h
B16-F10 [16] = experiment: Inhibition of sialyltransferase in mouse B16-F10 cells assessed as recovery time for sialylation at 51.2 uM pretreated for 3 days followed by washing and re-seeding and measured after 6 days by biotinylated MAL2 lectin-based flow cytometry; assay type: cell-based; outline: as §3
B16-F10 [17] = experiment: Cytotoxicity against mouse B16F10 cells assessed as reduction in metabolic activity at 204.8 uM after 3 days by MTT assay; assay type: ADME, cell-based; settings: b16-f10, 72 h
[18] = Inhibition of sialyltransferase in mouse 9464D cells assessed as decrease in lectin binding after 3 days by biotinylated MAL2 lectin and streptavidin-PE based flow cytometry; assay type: cell-based; outline: as §1
B16-F10 [19] = experiment: Effect on total cell surface glycosylation in mouse B16F10 cells assessed as inhibition of biotinylated AAL-lectin binding at 102.4 uM after 3 days by flow cytometry; assay type: cell-based; settings: b16-f10, 72 h; outline: as §2

SMILES	EC50 [1] [µM]	Ratio EC50 (B16-F10 [2])	Activity (B16-F10 [3])	EC50 [4] [µM]	Activity (B16-F10 [5])	Activity (B16-F10 [6])	sialylation recovery time (B16-F10 [7])	Activity (B16-F10 [8])	Activity (B16-F10 [9])	Activity (B16-F10 [10])	EC50 [11] [µM]	Activity (B16-F10 [12])	EC50 [13] [µM]	EC50 [14] [µM]	Activity (B16-F10 [15])	TIME (B16-F10 [16]) [h]	Activity (B16-F10 [17])	EC50 [18] [µM]	Activity (B16-F10 [19])
COC(=O)C1(OC(C)=O)O[C@@H]([C@H](OC(C)=O)[C@@H](COC(C)=O)OC(C)=O)[C@H](NC(=O)OCCF)[C@@H](OC(C)=O)[C@H]1F (stereo partly drawn)	1.25	21																	
COC(=O)C1(OC(C)=O)O[C@@H]([C@H](OC(C)=O)[C@@H](COC(C)=O)OC(C)=O)[C@H](NC(=O)OCC(C)C)[C@@H](OC(C)=O)[C@H]1F (stereo partly drawn)	3.33	8	Non-Toxic	5.15	Non-Toxic	Non-Toxic	Active	Non-Toxic	Non-Toxic	Non-Toxic	11.4	Non-Toxic	51.8	0.5	Non-Toxic	120 to 144	Non-Toxic	24.4	Non-Toxic
COC(=O)C1(OC(C)=O)O[C@@H]([C@H](OC(C)=O)[C@@H](COC(C)=O)OC(C)=O)[C@H](NC(=O)OCC(Cl)(Cl)Cl)[C@@H](OC(C)=O)[C@H]1F (stereo partly drawn)	3.83	7																	
C=CCOC(=O)N[C@H]1[C@H]([C@H](OC(C)=O)[C@@H](COC(C)=O)OC(C)=O)OC(OC(C)=O)(C(=O)OC)[C@H](F)[C@@H]1OC(C)=O (stereo partly drawn)	1.39	19	Non-Toxic	1.77	Non-Toxic	Non-Toxic	Active	Non-Toxic	Non-Toxic	Non-Toxic	1.83	Non-Toxic	39.9	0.41	Non-Toxic	120 to 144	Non-Toxic	6.91	Non-Toxic
COC(=O)C1(OC(C)=O)O[C@@H]([C@H](OC(C)=O)[C@@H](COC(C)=O)OC(C)=O)[C@H](NC(=O)CCl)[C@@H](OC(C)=O)[C@H]1F (stereo partly drawn)	18	1														48 to 72			
COC(=O)C1(OC(C)=O)O[C@@H]([C@H](OC(C)=O)[C@@H](COC(C)=O)OC(C)=O)[C@H](NC(=O)OCc2ccccc2)[C@@H](OC(C)=O)[C@H]1F (stereo partly drawn)	14.5	2																	
COC(=O)C1(OC(C)=O)O[C@@H]([C@H](OC(C)=O)[C@@H](COC(C)=O)OC(C)=O)[C@H](NC(=O)C(F)(F)F)[C@@H](OC(C)=O)[C@H]1F (stereo partly drawn)	14.3	2	Non-Toxic	25.5	Non-Toxic	Non-Toxic	Active	Non-Toxic	Non-Toxic	Non-Toxic	42.8	Non-Toxic	> 102	3.3	Non-Toxic	48 to 72	Non-Toxic	46.5	Non-Toxic
CCCCOC(=O)N[C@H]1[C@H]([C@H](OC(C)=O)[C@@H](COC(C)=O)OC(C)=O)OC(OC(C)=O)(C(=O)OC)[C@H](F)[C@@H]1OC(C)=O (stereo partly drawn)	7.45	4																	
COC(=O)C1(OC(C)=O)O[C@@H]([C@H](OC(C)=O)[C@@H](COC(C)=O)OC(C)=O)[C@H](NC(=O)OC(C)(C)C)[C@@H](OC(C)=O)[C@H]1F (stereo partly drawn)	3.48	8	Non-Toxic	12.8	Non-Toxic	Non-Toxic	Active	Non-Toxic	Non-Toxic	Non-Toxic	10.4	Non-Toxic	54.6	1.28	Non-Toxic	120 to 144	Non-Toxic	36.5	Non-Toxic
COC(=O)N[C@H]1[C@H]([C@H](OC(C)=O)[C@@H](COC(C)=O)OC(C)=O)OC(OC(C)=O)(C(=O)OC)[C@H](F)[C@@H]1OC(C)=O (stereo partly drawn)	4.89	5	Non-Toxic	6.33	Non-Toxic	Non-Toxic	Active	Non-Toxic	Non-Toxic	Non-Toxic	3.31	Non-Toxic	59.2	1.98	Non-Toxic	120 to 144	Non-Toxic	18.3	Non-Toxic
COC(=O)C1(OC(C)=O)O[C@@H]([C@H](OC(C)=O)[C@@H](COC(C)=O)OC(C)=O)[C@H](NC(=O)CN=[N+]=[N-])[C@@H](OC(C)=O)[C@H]1F (stereo partly drawn)	19.9	1	Non-Toxic	80.6	Non-Toxic	Non-Toxic	Active	Non-Toxic	Non-Toxic	Non-Toxic	45.6	Non-Toxic	> 102	10.9	Non-Toxic	48 to 72	Non-Toxic	> 102	Non-Toxic
COCCOC(=O)N[C@H]1[C@H]([C@H](OC(C)=O)[C@@H](COC(C)=O)OC(C)=O)OC(OC(C)=O)(C(=O)OC)[C@H](F)[C@@H]1OC(C)=O (stereo partly drawn)	25.5	1											≥ 50						
